Publication PMC6226115 (Clinical and Translational Science, 2018)
Marks after values point to notes of the source that are not given here.

Tests used:
human GlyT2 = target: T1, human GlyT2 (Homo sapiens, UniProt Q9Y345); test: Inhibition of [3H]-glycine uptake in HEK cells overexpressing human GlyT2; format: cell-based
T1 sequence (Q9Y345 1-797): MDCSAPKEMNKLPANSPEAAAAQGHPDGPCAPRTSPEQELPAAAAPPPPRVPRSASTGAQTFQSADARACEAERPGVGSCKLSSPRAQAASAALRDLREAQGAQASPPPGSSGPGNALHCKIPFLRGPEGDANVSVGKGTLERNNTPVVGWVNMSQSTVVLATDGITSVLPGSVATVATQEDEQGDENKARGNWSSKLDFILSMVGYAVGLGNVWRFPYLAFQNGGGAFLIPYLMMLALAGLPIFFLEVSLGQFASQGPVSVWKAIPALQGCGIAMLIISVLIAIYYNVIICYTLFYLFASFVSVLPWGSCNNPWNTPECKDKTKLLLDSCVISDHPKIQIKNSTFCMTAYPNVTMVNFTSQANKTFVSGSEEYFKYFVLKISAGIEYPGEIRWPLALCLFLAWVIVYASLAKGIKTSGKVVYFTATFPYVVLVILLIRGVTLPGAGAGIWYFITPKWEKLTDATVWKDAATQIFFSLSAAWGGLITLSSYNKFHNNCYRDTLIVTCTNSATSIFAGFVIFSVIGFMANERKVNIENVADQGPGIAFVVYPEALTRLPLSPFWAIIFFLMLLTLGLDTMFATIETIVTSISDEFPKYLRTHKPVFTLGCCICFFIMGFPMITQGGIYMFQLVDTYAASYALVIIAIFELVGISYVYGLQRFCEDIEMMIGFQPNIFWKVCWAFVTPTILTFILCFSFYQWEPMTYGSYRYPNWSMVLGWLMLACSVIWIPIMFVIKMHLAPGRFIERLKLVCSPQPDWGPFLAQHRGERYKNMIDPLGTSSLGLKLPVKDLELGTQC
How it was run: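 HEK cells overexpressing human GlyT2 were grown on scintillating microplates and incubated 20 min with inhibitor at 0.9–3000 nM in HBSS containing 5 mM alanine. Uptake was started with 250 nM [3H]glycine (0.0125 mCi/mL), and counting ran immediately over 57 min. IC50 came from a four-parameter log(inhibitor)-response fit.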

[1] = system: glycine levels in the rat cerebrospinal fluid (CSF); test: Glycine in rat CSF after single oral dose; format: in vivo; details: 90 min
How it was run: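 Male Wistar rats were acclimatised 1 h in the test room, then dosed orally once with vehicle (0.5% Natrosol, 0.01% Tween-80) or 0.2, 0.6 or 2 mg/kg (n = 8 each). After 90 min, CSF was drawn by cisterna magna puncture under anaesthesia and frozen at −70°C. Glycine was quantified by LC-MS/MS. Data are mean ± SEM, compared with vehicle by one-way ANOVA with Dunnett's test.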

[2] = Compound levels in rat plasma and CSF; format: in vivo; details: plasma, po
How it was run: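 Adult male Wistar rats (200–220 g) were given a single oral dose of 0.2, 0.6 or 2 mg/kg in 0.5% Natrosol with 0.01% Tween-80 (n = 8 per group). At 90 min, under s.c. inactin/ketavet anaesthesia, blood and cisterna magna CSF were taken. Plasma was stored at −20°C and CSF at −70°C. Drug was measured by HPLC-MS/MS, and CSF/plasma ratio was derived.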

[3] = previously observed; cited from earlier work
[4] = Phase I pharmacokinetics in plasma and CSF, multiple dosing over 14 days; format: in vivo, human; details: for AUC0–14: after first dose, geometric mean (% gCV); for Tmax / Cmax: male, human, po
How it was run: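 Healthy males received 5–50 mg orally once daily for 14 days. CSF was collected hourly via lumbar catheter for 14 h after dose 1 and by puncture before the last dose. Plasma was sampled hourly on days 1 and 14, every 24 h on days 2–4 and every 48 h on days 6–12. Drug was measured by validated HPLC-MS/MS with noncompartmental analysis. Steady state was judged from trough plasma concentrations (days 2–14) using pairwise 95% CIs.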

GlyT1 = target: T2, GlyT1 (Rattus norvegicus, UniProt P28572); test: Inhibition of [3H]-glycine uptake in rat primary cortical neurons; format: cell-based; details: IC50, inhibition of [3H]-glycine uptake, mean
T2 sequence (P28572 1-638): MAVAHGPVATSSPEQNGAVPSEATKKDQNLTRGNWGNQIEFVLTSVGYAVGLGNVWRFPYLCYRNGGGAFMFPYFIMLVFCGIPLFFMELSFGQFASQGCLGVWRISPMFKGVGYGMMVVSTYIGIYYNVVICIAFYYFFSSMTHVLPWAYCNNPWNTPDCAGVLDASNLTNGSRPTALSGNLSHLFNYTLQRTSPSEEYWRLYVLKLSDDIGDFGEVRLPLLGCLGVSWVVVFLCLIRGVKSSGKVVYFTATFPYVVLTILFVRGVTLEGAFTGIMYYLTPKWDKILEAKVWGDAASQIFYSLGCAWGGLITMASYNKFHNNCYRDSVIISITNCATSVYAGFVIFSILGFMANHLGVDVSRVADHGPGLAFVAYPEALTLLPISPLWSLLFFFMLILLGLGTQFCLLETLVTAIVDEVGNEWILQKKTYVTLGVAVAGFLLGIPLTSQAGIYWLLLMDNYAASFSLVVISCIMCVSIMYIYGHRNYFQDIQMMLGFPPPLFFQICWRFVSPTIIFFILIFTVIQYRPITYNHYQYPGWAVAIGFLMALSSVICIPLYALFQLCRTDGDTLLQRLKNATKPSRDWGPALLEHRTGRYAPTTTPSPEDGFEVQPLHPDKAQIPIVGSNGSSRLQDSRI
How it was run: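 Cortical neurons from E18 rats were differentiated in vitro for 7, 11 or 18 days, then run as a scintillating-plate uptake assay: 20 min incubation, inhibitor 0.9–3000 nM in HBSS with 5 mM alanine, and 200 nM [3H]glycine (0.01 mCi/mL) with counting over 57 min. IC50s came from four-parameter fits per experiment and were then averaged.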

## C[C@@H](Oc1ccc(S(C)(=O)=O)cc1C(=O)N1C[C@@H]2C[C@]2(c2cc(C(F)(F)F)on2)C1)C(F)(F)F [BI 425809]
Human GlyT2
  IC50: > 10000 nM
[1]; 0.2 mg/kg single oral dose, not significant
  Increase of glycine CSF levels relative to vehicle: 30%
[1]; 0.6 mg/kg single oral dose, P < 0.05
  Increase of glycine CSF levels relative to vehicle: 61%
[1]; 2 mg/kg single oral dose, P < 0.01
  Increase of glycine CSF levels relative to vehicle: 78%
[2]; 0.2 mg/kg
  concentration at 90 min: 79 nM
[2]; 0.6 mg/kg
  concentration at 90 min: 217 nM
[2]; 2 mg/kg
  concentration at 90 min: 723 nM
[3]
  Attainment of steady state after administration: ≤ 8 days
  Half-life: ~ 40 hours
[4]; CSF, 5 mg oral, n = 6
  AUC0–14: 0.0299 µM·h
[4]; CSF, 10 mg oral, n = 6
  AUC0–14: 0.0598 µM·h
[4]; CSF, 25 mg oral, n = 6
  AUC0–14: 124.0 (27.2) ^e nM
[4]; CSF, 50 mg oral, n = 5
  AUC0–14: 0.26 µM·h
[4]; healthy volunteers, once daily dosing, trough plasma concentrations
  Steady state achieved by: ≤ 6 days
[4]; CSF
  Tmax: 5 to 8 h
[4]; CSF, 5 mg
  Cmax: 2.9 nM
  Tmax: 8 h
[4]; CSF, 10 mg
  Cmax: 5.6 nM
  Tmax: 5.5 h
[4]; CSF, 25 mg
  Cmax: 12.2 nM
  Tmax: 6.1 h
[4]; CSF, 50 mg
  Cmax: 25 nM
  Tmax: 8.1 h
[4]; plasma
  Tmax: 3 to 5 h
[4]; plasma, 5 mg
  Cmax: 42.3 nM
  Tmax: 5 h
[4]; plasma, 10 mg
  Cmax: 85.6 nM
  Tmax: 4.5 h
[4]; plasma, 25 mg
  Cmax: 176 nM
  Tmax: 3 h
[4]; plasma, 50 mg
  Cmax: 328 nM
  Tmax: 5 h
[4]; plasma, 5 mg oral, n = 6
  AUC0–14: 0.421 µM·h
[4]; plasma, 10 mg oral, n = 6
  AUC0–14: 0.829 µM·h
[4]; plasma, 25 mg oral, n = 7
  AUC0–14: 1,840 (24.2) ^d nM
[4]; plasma, 50 mg oral, n = 5
  AUC0–14: 3.3 µM·h
GlyT1
  IC50: 5.2 ± 1.2 nM
